# Assay outcomes from PubChem.
# Most compounds without a hit are left out; they make up all but 4.8% or so of the library.
# ALR inh: inhibitors of human ALR sulfhydryl oxidase, primary screen, biochemical, H2O2 detection, HRP-luminol luminescence, single point. FAD-linked sulfhydryl oxidase ALR (Homo sapiens), P55789. 290,000 tested, 3.8% active. purified ALR, DTT oxidation. AID 485317, 2010. inhibition, % (no concentration beside the values);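 active = mean replicate inhibition above about 79%, with every replicate also reaching it, limit read from the data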
# Target sequence (P55789 whole entry, looked up): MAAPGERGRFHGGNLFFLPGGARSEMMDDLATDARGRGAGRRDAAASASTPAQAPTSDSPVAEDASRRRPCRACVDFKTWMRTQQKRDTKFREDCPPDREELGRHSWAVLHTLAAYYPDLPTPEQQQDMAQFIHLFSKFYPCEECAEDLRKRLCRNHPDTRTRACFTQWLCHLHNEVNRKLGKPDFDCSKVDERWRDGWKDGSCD
# UCH37 DUB inh: inhibitors of human UCH37 deubiquitinase, primary screen, biochemical, Ub-AMC cleavage, fluorescence | Ubiquitin carboxyl-terminal hydrolase isozyme L5 (Homo sapiens), Q9Y5K5 | purified proteasome/UCH37 | inhibition, % (test concentration not listed) | 330,000 tested, 0.33% active | AID 588478, 2011;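 active = mean inhibition over replicate wells above about 20%, limit read from the data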;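 note: 0% = compound-free wells with enzyme and 100% = wells lacking proteasome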
#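 Material: human UCH37 enzyme supplied as purified proteasome complex / Amount: 0.15 nM proteasome as dispensed / Buffer or medium: pH 7.4 Tris-HCl (50 mM) with ovalbumin, ATP-MgCl2, DTT / Times: preincubation 30 min, reaction 25 min, room temperature / Technique: AMC fluorescence from Ub-AMC cleavage, excitation 355 nm, emission 460 nm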
# Calb FLC: C. albicans growth inhibition with fluconazole, primary screen, CaCi-2 strain, Alamar Blue fluorescence; C. albicans CaCi-2 (fluconazole-resistant clinical isolate) + fluconazole, 48 h; AID 1979, 2009; growth inhibition, % (no concentration beside the values); 300,000 tested, 0.57% active;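 active = growth inhibition above about 58% in most replicates, limit read from the data, passing the limit was not always enough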;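 note: all wells also contain fluconazole at 8 µg/ml as a sub-toxic cotreatment; 0% = median of DMSO wells and 100% = median of geldanamycin control wells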
# ATG4B inh: ATG4B protease inhibitors, primary screen, biochemical, fluorescence, uHTS; ATG4B cleavage of LC3-PLA2, NBD-HPC fluorescence, 1 h; Cysteine protease ATG4B (Homo sapiens), Q9Y4P1; 340,000 tested, 0.51% active; inhibition, % at 8.33 µM; in the data active = inhibition above about 40%
# NLRP3 yeast inh: NALP3 inflammasome inhibitors in reconstituted yeast, primary screen, luminescence, uHTS; 330,000 tested, 0.39% active; Yeast reconstituted NLRP3/ASC/caspase-1, beta-gal luminescence, 24 h; AID 2825, 2010; inhibition, % at 10 µM;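 active = inhibition of 50% or more; inactive = inhibition below 50%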;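 note: plate controls were induced DMSO wells for no effect and uninduced yeast grown without galactose for full effect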
# NALP1 yeast inh: NALP1 inflammasome inhibitors in reconstituted yeast, colorimetric, S. cerevisiae, triplicate retest; S. cerevisiae NALP1/ASC/caspase-1 growth, X-gal OD620, 72 h; inhibition, % at 10 µM; 280,000 tested, 0.61% active; in the data active = inhibition mostly above about 24%, no sharp cut-off; inactive = mostly below about 32%
# Numbers without * were called inactive; / = no result given.
SMILES,ALR inh,UCH37 DUB inh,Calb FLC,ATG4B inh,NLRP3 yeast inh,NALP1 yeast inh
CCOC(=O)C1CCCN(C(=S)Nc2ccc(Nc3ccccc3)cc2)C1 (centres undefined),97*,2,-10,2,8,-18
O=[N+]([O-])/C(C(Cl)=C(Cl)Cl)=C(/Sc1ccccc1)N1CCCCC1,92*,7,-2,-10,19,-7
COc1cc(OC)c(C(=O)C=Cc2ccc(OC)c(OC)c2)c(OC)c1,/,11,/,0,/,/
C=C1C(=O)C=C2CN(C(=O)c3ccccc3)[C@@](Cc3ccc(F)cc3)(C(=O)OC)[C@@H]12,46,0,-1,2,31,63*
O=Cc1c(Sc2ccccn2)nc2ccccn2c1=O,97*,8,-7,0,-4,4
Cc1ccc(OCC(=O)NCCN2CCOCC2)cc1C,87*,2,-4,-9,-11,16
CN1/C(=C\C(=O)C[n+]2ccc(C(=O)c3ccccc3)cc2)C(C)(C)c2ccccc21,/,16,98*,6,11,32
CCNC(=O)c1ccc(CSc2nc3ccccc3s2)cc1,99*,-2,0,8,24,10
CC(NC(=O)CCNC(=O)N1CCn2c1nc1ccccc12)c1ccccc1 (centres undefined),97*,3,-2,-6,10,0
Cn1c(Cl)c(C=NOC(=O)c2cccc(Cl)c2)c2ccccc21,/,-1,/,/,/,/
CS(=O)(=O)NN1C(=O)c2ccccc2NC1c1cccc(O)c1 (centres undefined),0,-124,-18,4,9,2
O=c1cc(CN2CCN(c3ccccc3O)CC2)nc2sccn12,99*,2,3,-1,19,1
COc1ccc(C)cc1NC(=S)NNC(=O)c1c(Br)cnn1C,/,7,72*,-2,9,4
O=C(NN=Cc1cc2c(cc1[N+](=O)[O-])OCO2)c1ccc2c(c1)OCO2,/,5,/,/,/,/
COc1cc(C=NNc2ccc(C(=O)O)cc2)ccc1O,/,2,/,/,/,/
O=C(O)Cn1cc(C=c2sc3nc4ccccc4n3c2=O)c2ccccc21,/,14,/,/,/,/
CN(C)c1ccc(C2Nc3ccccc3C(=O)N2CCCN2CCOCC2)cc1 (centres undefined),99*,-7,-8,5,15,-7
COCCCN1CC(=O)N2C(c3cccc(OC)c3)c3[nH]c4ccccc4c3C[C@H]2C1=O (some centres undefined),100*,6,-12,-8,9,11
CC(C)N1C(=O)C2C(c3ccccc3O)NC(C)(C(=O)O)C2C1=O (centres undefined),89*,5,11,-9,-3,18
c1ccc(C2=NOC(c3nnc(-c4ccccc4)o3)C2)cc1 (centres undefined),/,33*,17,-10,24,/
CCOc1cc(C=NNc2ncc(F)c(N3CCOCC3)n2)ccc1Oc1nc(Cl)ncc1F,/,4,/,/,/,/
CCOC(=O)n1ccc(C(=O)Nc2ccccc2F)n1,96*,-1,-8,3,6,6
COc1ccc(N2CCN(C(=O)CCC(=O)NNc3nc4ccccc4c4nc(C)nn34)CC2)cc1,99*,3,-8,0,15,8
O=S(=O)(N=C(c1ccccc1)N1CCOCC1)c1ccc(Cl)cc1,/,2,/,/,/,/
COc1cccc(CNc2ncnc3ccc(-c4c(C)noc4C)cc23)c1,0,0,/,-1,6,/
SMILES,ALR inh,UCH37 DUB inh,Calb FLC,ATG4B inh,NLRP3 yeast inh,NALP1 yeast inh
C=COC(=O)CSc1snc(SCC(=O)OC)c1C#N,99*,3,0,7,16,9
CC(=NO)C(C)(C)NC(=O)Nc1ccc(Cl)cc1,/,4,/,/,/,/
Cc1ccccc1-c1nn(-c2ccc(F)cc2F)cc1CNCC(C)O (centres undefined),-6,0,-4,12,3,11
Cc1nc(N2CCN(c3ccccc3)CC2)[nH]c(=O)c1C,97*,4,21,-3,0,5
COc1ccc(OCCn2c(C)c(C=Nn3cnnc3)c3ccccc32)cc1,/,5,/,/,/,/
O=C(Nc1ccc2[nH]c(=S)sc2c1)Nc1ccccc1F,/,11,2,-2,3,-3
CC(=O)Nc1ccc(C=NNC(=S)NC(C)C)cc1,/,15,/,/,/,/
COC(=O)c1ccc(CON=Cc2ccc(OC)cc2OC)cc1,/,4,/,/,/,/
